{"source": "ChEMBL document CHEMBL1123137", "about": "(J Med Chem, 1985)", "key": {"[1]": {"test": "HPLC capacity factor (k')", "assay_type": "ADME"}, "[2]": {"test": "Molar potency ratio was evaluated at 46 uM"}, "[3]": {"test": "Molar potency ratio was evaluated at 35 uM"}, "[4]": {"test": "Molar potency ratio was evaluated at 50 uM"}, "[5]": {"test": "Molar potency ratio was evaluated at 18 uM"}, "[6]": {"test": "Molar potency ratio was evaluated at 37 uM"}, "[7]": {"test": "Molar potency ratio was evaluated at 47 uM"}, "[8]": {"test": "Maximum increase in coronary flow (percent) of N6-modified adenosines at 27 uM"}, "[9]": {"test": "Molar potency ratio was evaluated at 27 uM"}, "[10]": {"test": "Molar potency ratio was evaluated at 61 uM"}, "[11]": {"test": "Molar potency ratio was evaluated at 107 uM"}, "Albumin": {"biological_target": "Albumin (Bos taurus, UniProt P02769)", "sequence (P02769 whole entry)": "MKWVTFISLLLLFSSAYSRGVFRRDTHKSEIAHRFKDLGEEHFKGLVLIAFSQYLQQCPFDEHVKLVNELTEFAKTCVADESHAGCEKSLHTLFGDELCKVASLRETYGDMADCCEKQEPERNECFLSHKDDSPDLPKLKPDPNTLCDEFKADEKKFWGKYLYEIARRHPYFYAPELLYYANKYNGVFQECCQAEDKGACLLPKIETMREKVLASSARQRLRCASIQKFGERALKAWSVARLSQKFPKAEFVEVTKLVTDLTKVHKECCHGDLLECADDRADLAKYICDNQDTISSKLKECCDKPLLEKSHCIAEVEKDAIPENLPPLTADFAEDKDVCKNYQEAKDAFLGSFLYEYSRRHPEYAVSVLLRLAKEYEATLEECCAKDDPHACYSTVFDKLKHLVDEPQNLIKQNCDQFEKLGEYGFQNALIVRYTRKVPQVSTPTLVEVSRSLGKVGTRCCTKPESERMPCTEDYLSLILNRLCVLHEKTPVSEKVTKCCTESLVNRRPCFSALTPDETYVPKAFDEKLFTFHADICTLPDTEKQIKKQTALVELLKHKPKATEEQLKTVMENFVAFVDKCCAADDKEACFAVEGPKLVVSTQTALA", "test": "Serum albumin binding", "conditions": "cattle", "how_it_was_run": "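Affinity for bovine serum albumin measured by Hummel–Dreyer method adapted for HPLC. Samples of BSA (0.25–2 g/dL) with 25 μM analogue in 0.1 M NaH2PO4, pH 7.4, were applied to an Aquapore OH-100 column equilibrated with 25 μM analogue in the same buffer. Effluent absorbance was read at 254 nm. Duplicate estimates were made at each of two BSA concentrations, usually 1 and 2 g/dL.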"}}, "data": [{"smiles": "CC1(Nc2ncnc3c2ncn3C2O[C@H](CO)[C@@H](O)[C@H]2O)CCCCC1", "note": "(stereo partly drawn)", "values": [{"measurement": "k'", "setting": "[1]", "result": 9.29}, {"measurement": "MPR", "setting": "[2]", "result": 5, "unit": "%"}]}, {"smiles": "CC(C)(C)Nc1ncnc2c1ncn2C1O[C@H](CO)[C@@H](O)[C@H]1O", "note": "(stereo partly drawn)", "values": [{"measurement": "MPR", "setting": "[3]", "result": 7, "unit": "%"}, {"measurement": "k'", "setting": "[1]", "result": 2.44}]}, {"smiles": "CC(C)(CCc1ccccc1)Nc1ncnc2c1ncn2C1O[C@H](CO)[C@@H](O)[C@H]1O", "note": "(stereo partly drawn)", "values": [{"measurement": "MPR", "setting": "[4]", "result": 4, "unit": "%"}, {"measurement": "k'", "setting": "[1]", "result": 18.7}]}, {"smiles": "OC[C@H]1OC(n2cnc3c(NC4C5C[C@H]6C[C@@H](C5)C[C@@H]4C6)ncnc32)[C@H](O)[C@@H]1O", "note": "(stereo partly drawn)", "values": [{"measurement": "MPR", "setting": "[5]", "result": 0}, {"measurement": "k'", "setting": "[1]", "result": 12.2}]}, {"smiles": "CC1(C)C2CCC(CNc3ncnc4c3ncn4C3O[C@H](CO)[C@@H](O)[C@H]3O)C1C2", "note": "(stereo partly drawn)", "values": [{"measurement": "k'", "setting": "[1]", "result": 21}, {"measurement": "MPR", "setting": "[6]", "result": 8, "unit": "%"}]}, {"smiles": "CCC(C)(C)Nc1ncnc2c1ncn2C1O[C@H](CO)[C@@H](O)[C@H]1O", "note": "(stereo partly drawn)", "values": [{"measurement": "MPR", "setting": "[7]", "result": 12, "unit": "%"}, {"measurement": "k'", "setting": "[1]", "result": 4.28}]}, {"smiles": "CC(C)(Nc1ncnc2c1ncn2C1O[C@H](CO)[C@@H](O)[C@H]1O)c1ccccc1", "note": "(stereo partly drawn)", "values": [{"measurement": "max coronary flow increase", "setting": "[8]", "result": 7, "unit": "%"}, {"measurement": "k'", "setting": "[1]", "result": 4.45}]}, {"smiles": "OC[C@H]1OC(n2cnc3c(NC45C[C@H]6C[C@@H](C4)C[C@@H](C5)C6)ncnc32)[C@H](O)[C@@H]1O", "note": "(stereo partly drawn)", "values": [{"measurement": "MPR", "setting": "[9]", "result": 0}, {"measurement": "k'", "setting": "[1]", "result": 19.6}]}, {"smiles": "OC[C@H]1OC(n2cnc3c(NC(c4ccccc4)c4ccccc4)ncnc32)[C@H](O)[C@@H]1O", "note": "(stereo partly drawn)", "values": [{"measurement": "MPR", "setting": "[10]", "result": 27, "unit": "%"}, {"measurement": "k'", "setting": "[1]", "result": 6.11}]}, {"smiles": "OC[C@H]1OC(n2cnc3c(OCCc4ccccc4)ncnc32)[C@H](O)[C@@H]1O", "note": "(stereo partly drawn)", "values": [{"measurement": "MPR", "setting": "[11]", "result": 9, "unit": "%"}, {"measurement": "k'", "setting": "[1]", "result": 2.36}]}, {"smiles": "OC[C@H]1O[C@@H](n2cnc3c(NC4CCCCCCC4)ncnc32)[C@H](O)[C@@H]1O", "values": [{"measurement": "Amount bound", "setting": "Albumin", "result": 10.1, "unit": "M/g"}, {"measurement": "k'", "setting": "[1]", "result": 8.8}, {"measurement": "MPR", "setting": "[6]", "result": 12, "unit": "%"}]}]}
